Reference: ChEMBL document CHEMBL1129062, “6- and 7-substituted 2-[2'-(dimethylamino)ethyl]-1,2-dihydro-3H-dibenz[de,h] isoquinoline-1,3-diones: synthesis, nucleophilic displacements, antitumor activity, and quantitative structure-activity relationships” (J Med Chem, 1996)

Key:
[1] = An average for IC50 values in the two solid tumor cell lines and sensitive L1210 leukemia cell line.; type: functional, cell-based
Rattus norvegicus = species: Rattus norvegicus; assay: Cardiotoxicity by a neonatal rat heart myocyte assay; type: toxicity
How it was run: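 Neonatal rat heart myocytes exposed to drug for 1 h. Read-out is the ATP/protein ratio relative to untreated control myocytes. IC50 is the 1-h concentration that reduces this ratio to 50% of control.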

MCF7 [2] = assay: Tested against […] breast carcinoma (doxorubicin resistant) cell line in the sulforhodamine B assay.; type: functional, cell-based; conditions: Homo sapiens
How it was run: (§1)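 Sulforhodamine B assay. Cells plated at 50 000/well; drug added on day 2 at 10^1–10^-5 μg/mL in half-log steps from DMSO stock diluted in PBS, final DMSO ≤0.1%. After 8-day exposure at 37 °C, cells fixed with TCA at 4 °C for 1 h and stained 30 min with 0.4% SRB. Dye solubilized in 10 mM Tris and OD read at 564 nm. Six wells per concentration; IC50 averaged.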

UACC-375 = assay: Inhibitory activity against […] cell line; type: functional, cell-based; conditions: Homo sapiens
Tumor cell line = assay: An average for IC50 values in the two solid tumor cell lines.; type: functional, cell-based
OVCAR-3 = assay: Inhibitory activity against OVCAR-3 cell line; type: functional, cell-based; conditions: Homo sapiens
WiDr [3] = assay: Tested against WiDr colon (sensitive) in the sulforhodamine B assay.; type: functional, cell-based; conditions: Homo sapiens; how it was run: as §1
[4] = Toxicity ratio determined by the quotient of IC50 values in the myocytes divided by the average value in the three tumor lines.; type: functional
How it was run: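 Ratio is the myocyte cardiotoxicity IC50 (1-h exposure, ATP/protein ratio versus untreated myocytes) divided by the mean IC50 in sensitive L1210 and the two human tumor lines, measured with continuous exposure.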

L1210 [5] = assay: Inhibitory activity against resistant murine leukemia L1210 cell lines.; type: functional, cell-based; conditions: Mus musculus
MCF7 [6] = assay: Tested against […] breast carcinoma (sensitive) cell line in the sulforhodamine B assay.; type: functional, cell-based; conditions: Homo sapiens; how it was run: as §1
MCF7 [7] = assay: Tested against […] breast carcinoma (mitoxantrone resistant)cell line in the sulforhodamine B assay.; type: functional, cell-based; conditions: Homo sapiens; how it was run: as §1
WiDr [8] = assay: Compound tested against WiDr colon carcinoma (resistant) in the sulforhodamine B assay.; type: functional, cell-based; conditions: Homo sapiens; how it was run: as §1
L1210 [9] = assay: Inhibitory activity against sensitive L1210 cell lines; type: functional, cell-based; conditions: Mus musculus
A549 [10] = assay: Tested against A549 lung carcinoma in the sulforhodamine B assay.; type: functional, cell-based; conditions: Homo sapiens; how it was run: as §1
WiDr [11] = assay: Tested against WiDr colon carcinoma (resistant) in the sulforhodamine B assay.; type: functional, cell-based; conditions: Homo sapiens; how it was run: as §1
L1210 [12] = assay: Compound was tested against L1210 leukemia at % increase in life span (ILS) in mice at 8 mg/kg dosage.; type: functional; conditions: Mus musculus
How it was run: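 Male DBA/2J mice, 10 per group, inoculated ip on day 0 with 10^6 freshly harvested leukemia cells. Compound given ip in equal doses on days 1, 5 and 9; controls received saline ip on the same days. Highest dose set 10% below the acute LD10. %ILS = 100 × (treated − control)/control, using median life span per group; value reported at highest nontoxic dose.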

A549 [13] = assay: Compound was tested against A549 lung carcinoma cell line in the sulforhodamine B assay.; type: functional, cell-based; conditions: Homo sapiens; how it was run: as §1
WiDr [14] = assay: Compound was tested against WiDr colon (sensitive) cell line in the sulforhodamine B assay.; type: functional, cell-based; conditions: Homo sapiens; how it was run: as §1
WiDr [15] = assay: Compound was tested against WiDr colon carcinoma (resistant)cell line in the sulforhodamine B assay.; type: functional, cell-based; conditions: Homo sapiens; how it was run: as §1

| IC50 [1] | IC50 (MCF7 [2]) | IC50 (UACC-375) | IC50 (Tumor cell line) | IC50 (OVCAR-3) | IC50 (WiDr [3]) | IC50 (L1210 [5]) | IC50 (MCF7 [6]) | IC50 (WiDr [8]) | IC50 (L1210 [9]) | IC50 (A549 [10]) | IC50 (WiDr [11]) | IC50 (A549 [13]) | IC50 (WiDr [14]) | IC50 (WiDr [15]) | Compound | IC50 (Rattus norvegicus) | Toxicity ratio [4] | IC50 (MCF7 [7]) | ILS at 8 mg/kg (L1210 [12]) | Activity (Rattus norvegicus) |
| --- | --- | --- | --- | --- | --- | --- | --- | --- | --- | --- | --- | --- | --- | --- | --- | --- | --- | --- | --- | --- |
| 10.8 nM | 71 nM | 15 nM | 14 nM | 12 nM | 18 nM | 6.8 nM | 20 nM | 100 nM | 5.4 nM | 7 nM |  |  |  |  | CN(C)CCN1C(=O)c2cccc3c(N)c4ccccc4c(c23)C1=O | 1950 nM | 181 | 80 nM |  |  |
| 73 nM |  | 93 nM | 93 nM | 93 nM |  | 35 nM |  |  | 35 nM |  |  |  |  |  | CN(C)CCN1C(=O)c2ccc(S(C)(=O)=O)c3cc4ccccc4c(c23)C1=O | 2320 nM | 32 |  |  |  |
| 1360 nM |  | 3130 nM | 1930 nM | 723 nM |  | 145 nM |  |  | 217 nM |  |  |  |  |  | CN(C)CCN1C(=O)c2ccc(O)c3cc4ccccc4c(c23)C1=O | > 24100 nM | >18 |  |  |  |
| 2590 nM |  | 6130 nM | 3660 nM | 1180 nM |  | 212 nM |  |  | 472 nM |  |  |  |  |  | CN(C)CCN1C(=O)c2cccc3c(O)c4ccccc4c(c23)C1=O | > 24100 nM | >9 |  |  |  |
| 289 nM | 170 nM | 485 nM | 425 nM | 364 nM | 110 nM | 49 nM | 80 nM |  | 17 nM | 19 nM | 270 nM |  |  |  | CCCOc1ccc2c3c(c4ccccc4cc13)C(=O)N(CCN(C)C)C2=O | 7760 nM | 27 | 110 nM |  |  |
| 74 nM |  |  | 109 nM |  |  |  |  |  |  |  |  |  |  |  | CN(C)CCN1C(=O)c2ccc(N)c3cc4ccccc4c(c23)C1=O | 1490 nM | 20 |  |  |  |
| 1880 nM |  | 5330 nM | 2800 nM | 267 nM |  | 53 nM |  |  | 53 nM |  |  |  |  |  | CNCCN1C(=O)c2ccc(Cl)c3cc4ccccc4c(c23)C1=O | 7600 nM | 4 |  |  |  |
| 913 nM |  | 2160 nM | 1350 nM | 540 nM |  | 27 nM |  |  | 41 nM |  |  |  |  |  | CNCCN1C(=O)c2ccc(OC)c3cc4ccccc4c(c23)C1=O | 8100 nM | 8.9 |  |  |  |
| 649 nM |  | 730 nM | 730 nM | 730 nM |  | 487 nM |  |  | 487 nM |  |  |  |  |  | CC(=O)Nc1c2ccccc2c2c3c(cccc13)C(=O)N(CCN(C)C)C2=O | > 23600 nM | >36 |  |  |  |
| 1420 nM |  | 839 nM | 1860 nM | 2880 nM |  | 524 nM |  |  | 524 nM |  |  |  |  |  | CN(C)CCNc1c2ccccc2c2c3c(cccc13)C(=O)N(CCN(C)C)C2=O | 291000 nM | 205 |  |  |  |
| 409 nM |  | 522 nM | 522 nM | 522 nM |  | 235 nM |  |  | 183 nM |  |  |  |  |  | CCc1ccc2c3c(c4ccccc4cc13)C(=O)N(CCN(C)C)C2=O | 7830 nM | 19 |  |  |  |
| 351 nM |  | 514 nM | 450 nM | 386 nM |  | 206 nM |  |  | 154 nM |  |  |  |  |  | CN(C)CCN1C(=O)c2cccc3c(Cl)c4ccccc4c(c23)C1=O | 10800 nM | 31 |  |  |  |
| 154 nM | 200 nM | 225 nM | 200 nM | 175 nM | 170 nM | 50 nM | 23 nM |  | 63 nM | 56 nM | 33 nM |  |  |  | CCOc1c2ccccc2c2c3c(cccc13)C(=O)N(CCN(C)C)C2=O | 5300 nM | 34 | 110 nM |  |  |
| 4620 nM |  | 7290 nM | 6680 nM | 6080 nM |  | 729 nM |  |  | 486 nM |  |  |  |  |  | CC(=O)Nc1ccc2c3c(c4ccccc4cc13)C(=O)N(CCN(C)C)C2=O | 12900 nM | 2.8 |  |  |  |
| 9.7 nM | 12 nM | 20 nM | 14 nM | 8.7 nM | 12 nM | 0.52 nM | 10 nM |  | 0.37 nM | 4.2 nM | 64 nM |  |  |  | CSc1ccc2c3c(c4ccccc4cc13)C(=O)N(CCN(C)C)C2=O | 3000 nM | 310 | 44 nM |  |  |
| 2790 nM |  | 1380 nM | 1060 nM | 750 nM |  | 1220 nM |  |  | 6250 nM |  |  |  |  |  | CSc1c2ccccc2c2c3c(cccc13)C(=O)N(CCN(C)C)C2=O | > 50000 nM | >18 |  |  |  |
| 41 nM | 75 nM | 97 nM | 58 nM | 19 nM |  | 4.8 nM | 20 nM |  | 6 nM | 4.5 nM | 110 nM |  |  |  | CCSc1ccc2c3c(c4ccccc4cc13)C(=O)N(CCN(C)C)C2=O | 7740 nM | 189 | 33 nM |  |  |
| 35 nM |  | 42 nM | 35 nM | 28 nM |  | 70 nM |  |  | 34 nM |  |  |  |  |  | Cc1c2ccccc2c2c3c(cccc13)C(=O)N(CCN(C)C)C2=O | 1680 nM | 49 |  |  |  |
| 630 nM |  | 472 nM | 709 nM | 945 nM |  | 590 nM |  |  | 472 nM |  |  |  |  |  | CN(C)CCN1C(=O)c2ccc(Cl)c3cc4c(Cl)cccc4c(c23)C1=O | > 23600 nM | >37 |  |  |  |
| 24 nM |  | 48 nM | 34 nM | 19 nM |  | 48 nM |  |  | 6 nM |  |  |  |  |  | CN(C)CCN1C(=O)c2ccc(NCCO)c3cc4ccccc4c(c23)C1=O | 1210 nM | 50 |  |  |  |
| 77 nM | 120 nM | 39 nM | 78 nM | 116 nM |  | 64 nM | 25 nM |  | 77 nM |  |  | 19 nM | 70 nM | 350 nM | CN(C)CCN1C(=O)c2ccc(Cl)c3cc4ccccc4c(c23)C1=O | 4110 nM | 53 | 50 nM |  |  |
| 209 nM | 130 nM | 101 nM | 302 nM | 503 nM | 90 nM | 96 nM | 68 nM |  | 23 nM | 23 nM | 130 nM |  |  |  | CN(C)CCN1C(=O)c2ccc(N(C)C)c3cc4ccccc4c(c23)C1=O |  | 223 | 79 nM |  | 46600 |
| 134 nM | 180 nM | 156 nM | 143 nM | 130 nM | 180 nM | 109 nM | 150 nM |  | 117 nM | 91 nM | 260 nM |  |  |  | COc1c2ccccc2c2c3c(cccc13)C(=O)N(CCN(C)C)C2=O | 26000 nM | 194 | 270 nM |  |  |
| 69 nM |  | 29 nM | 103 nM | 176 nM |  | 6.8 nM |  |  | 2.9 nM |  |  |  |  |  | CN(C)CCNc1ccc2c3c(c4cccc(Cl)c4cc13)C(=O)N(CCN(C)C)C2=O | 3230 nM | 47 |  |  |  |

| Compound | IC50 [1] | IC50 (MCF7 [2]) | IC50 (UACC-375) | IC50 (Tumor cell line) | IC50 (OVCAR-3) | IC50 (WiDr [3]) | IC50 (L1210 [5]) | IC50 (MCF7 [6]) | IC50 (WiDr [8]) | IC50 (L1210 [9]) | IC50 (A549 [10]) | IC50 (WiDr [11]) | IC50 (A549 [13]) | IC50 (WiDr [14]) | IC50 (WiDr [15]) | IC50 (Rattus norvegicus) | Toxicity ratio [4] | IC50 (MCF7 [7]) | ILS at 8 mg/kg (L1210 [12]) | Activity (Rattus norvegicus) |
| --- | --- | --- | --- | --- | --- | --- | --- | --- | --- | --- | --- | --- | --- | --- | --- | --- | --- | --- | --- | --- |
| COc1ccc2c3c(c4ccccc4cc13)C(=O)N(CCN(C)C)C2=O | 3.9 nM | 270 nM | 7.8 nM | 4.6 nM | 1.3 nM | 17 nM | 3.9 nM | 14 nM |  | 2.6 nM | 2.2 nM | 33 nM |  |  |  | 799 nM | 205 | 19 nM | 86% |  |
